Data taken from ChEMBL document CHEMBL1133584, “Potent and selective non-peptidic inhibitors of endothelin-converting enzyme-1 with sustained duration of action” (J Med Chem, 2000).

Legend:
[1] = target: T1, Endothelin-converting enzyme 1 (Homo sapiens, UniProt P42892); test: In Vitro inhibition of recombinant human endothelin converting enzyme-1
T1 sequence (P42892 whole entry): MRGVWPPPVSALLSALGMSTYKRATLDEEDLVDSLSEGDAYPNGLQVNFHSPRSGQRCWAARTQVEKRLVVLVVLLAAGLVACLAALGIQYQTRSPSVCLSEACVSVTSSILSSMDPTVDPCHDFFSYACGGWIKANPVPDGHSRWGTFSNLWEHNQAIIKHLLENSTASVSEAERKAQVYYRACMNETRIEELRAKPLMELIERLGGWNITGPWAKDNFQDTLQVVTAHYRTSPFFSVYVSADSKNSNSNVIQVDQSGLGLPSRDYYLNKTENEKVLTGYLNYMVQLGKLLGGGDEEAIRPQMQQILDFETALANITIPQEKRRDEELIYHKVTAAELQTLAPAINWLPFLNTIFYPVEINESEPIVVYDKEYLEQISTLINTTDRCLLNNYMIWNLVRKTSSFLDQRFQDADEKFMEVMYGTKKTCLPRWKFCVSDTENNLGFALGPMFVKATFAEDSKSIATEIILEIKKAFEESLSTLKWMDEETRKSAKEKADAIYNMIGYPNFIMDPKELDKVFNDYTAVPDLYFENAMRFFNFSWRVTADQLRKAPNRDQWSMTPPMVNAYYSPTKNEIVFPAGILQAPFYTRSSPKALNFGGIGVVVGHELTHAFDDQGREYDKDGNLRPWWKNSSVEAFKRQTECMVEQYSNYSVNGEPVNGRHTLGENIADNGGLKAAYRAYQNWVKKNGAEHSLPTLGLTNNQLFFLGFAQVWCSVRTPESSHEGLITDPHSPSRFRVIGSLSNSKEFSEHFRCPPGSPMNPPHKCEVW
In short: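 Enzyme was human recombinant ECE-1a from membranes of CHO cells expressing it. The IC50 was determined by the assay method of earlier work.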

[2] = Selectivity ratio of IC50 NEP/IC50 ECE
In short: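 ECE selectivity was the ratio of IC50 against rat kidney cortex NEP 24.11 to IC50 against CHO-membrane human recombinant ECE-1a.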

[3] = target: T2, Neprilysin (Rattus norvegicus, UniProt P07861); test: In vitro inhibition of rat neutral endopeptidase
T2 sequence (P07861 whole entry): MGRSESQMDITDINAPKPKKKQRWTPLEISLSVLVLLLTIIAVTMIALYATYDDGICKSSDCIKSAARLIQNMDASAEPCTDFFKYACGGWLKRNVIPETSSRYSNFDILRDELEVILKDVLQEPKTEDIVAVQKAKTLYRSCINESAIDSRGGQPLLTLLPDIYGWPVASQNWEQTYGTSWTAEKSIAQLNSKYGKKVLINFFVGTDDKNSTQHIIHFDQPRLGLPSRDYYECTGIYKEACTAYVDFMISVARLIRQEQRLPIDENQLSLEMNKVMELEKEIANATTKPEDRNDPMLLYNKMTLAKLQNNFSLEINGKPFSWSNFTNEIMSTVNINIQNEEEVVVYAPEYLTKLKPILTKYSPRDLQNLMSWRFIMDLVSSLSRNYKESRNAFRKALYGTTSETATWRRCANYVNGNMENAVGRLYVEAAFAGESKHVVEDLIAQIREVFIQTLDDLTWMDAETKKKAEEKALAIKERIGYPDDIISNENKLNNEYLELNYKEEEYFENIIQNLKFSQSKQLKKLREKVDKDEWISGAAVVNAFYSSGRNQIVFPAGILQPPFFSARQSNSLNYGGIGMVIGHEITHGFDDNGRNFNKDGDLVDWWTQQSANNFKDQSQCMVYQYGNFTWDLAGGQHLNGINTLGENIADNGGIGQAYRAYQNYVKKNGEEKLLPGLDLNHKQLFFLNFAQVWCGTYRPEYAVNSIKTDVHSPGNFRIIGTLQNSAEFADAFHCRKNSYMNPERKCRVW

[4] = target: T3, Endothelin-converting enzyme 1 (Homo sapiens) (UniProt P42892); test: Inhibition of Endothelin-converting enzyme 1 activity at a concentration of 1 uM
T3 sequence (whole entry): T1 sequence (P42892 whole entry)
In short: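 Human recombinant ECE-1a came from CHO cell membranes. Activity was measured with test compound at 1 µM and expressed as percent inhibition.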

IC50 [1] | Selectivity [2] | IC50 [3] | inhibition [4] | SMILES
30 nM | 7.7 | 230 nM |  | O=C1c2ccccc2-c2ccc(CC(NCP(=O)(O)O)c3nnn[nH]3)cc21 (stereo not drawn)
520 nM | 0.9 | 450 nM |  | O=P(O)(O)CNC(Cc1ccc2c(c1)Cc1ccccc1-2)c1nnn[nH]1 (stereo not drawn)
65 nM | > 286 | > 16000 nM | 89% | CC(C)CCCC(N[C@@H](Cc1ccc2c(c1)oc1ccccc12)C(=O)O)P(=O)(O)O (stereo partly drawn)
22 nM | 818 | 18000 nM | 92% | COc1cc(CCC(N[C@@H](Cc2ccc3c(c2)oc2ccccc23)C(=O)O)P(=O)(O)O)cc(OC)c1OC (stereo partly drawn)
6.4 nM | 0.42 | 2.7 nM | 95% | O=C(O)[C@H](Cc1ccc2c(c1)oc1ccccc12)NC(=O)[C@H](Cc1ccc2c(c1)oc1ccccc12)NCP(=O)(O)O
22 nM | 104 | 2300 nM | 92% | O=C(O)[C@H](Cc1ccc2c(c1)oc1ccccc12)NCP(=O)(O)O
23 nM | 0.5 | 12 nM | 91% | O=C(O)C(Cc1ccccc1)NC(=O)[C@H](Cc1ccc2c(c1)oc1ccccc12)NCP(=O)(O)O (stereo partly drawn)
> 4000 nM | < 0.03 | 140 nM |  | Cn1c2ccccc2c2ccc(CC(NCP(=O)(O)O)c3nnn[nH]3)cc21 (stereo not drawn)
6 nM | 19 | 114 nM |  | O=P(O)(O)CNC(Cc1ccc2c(c1)oc1ccccc12)c1nnn[nH]1 (stereo not drawn)
13 nM | 2.3 | 31 nM | 92% | CC(C)CC(NC(=O)[C@H](Cc1ccc2c(c1)oc1ccccc12)NCP(=O)(O)O)C(=O)O (stereo partly drawn)
110 nM |  | 6400 nM |  | COc1cccc(CCC(N[C@@H](Cc2ccc3c(c2)oc2ccccc23)C(=O)O)P(=O)(O)O)c1OC (stereo in doubt; 40d')
